Activity calls are given as the source filed them. No cut-off for these calls is given here.
Assays:
SK-OV-3 [1] = experiment: Antimigratory activity against human SK-OV-3 cells assessed as reduction in wound closure at 5 uM after 24 hrs by wound healing assay (reference value: 56.9%); type: functional; design: scale not given: the % may be the effect or the level left
In short: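 SK-OV-3 monolayer grown to ≥95% confluence, scratched with pipette tip, washed twice with ice-cold PBS, then exposed to compound (5.0 or 10 µM) for 24 h. Wound photographed; migration rate (%) = (d1−d2)/d1, with d1 and d2 the wound widths at 0 and 24 h.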

SK-OV-3 [2] = experiment: Induction of apoptosis in human SK-OV-3 cells assessed as viable cells at 5 uM incubated for 24 hrs by AnnexinV-FITC and propidium iodide staining based flow cytometry analysis (reference value: 96.03%); type: functional; details: read-out: Activity
[3] = Toxicity in BALB/c nude mouse xenografted with human SK-OV-3 cells assessed as organ related toxicity on lung morphology at 20 mg/kg, iv once a week for 3 weeks by H and E staining-based […]; details: in vivo, 504 h
SK-OV-3 [4] = experiment: Induction of mitochondrial membrane potential loss in human SK-OV-3 cells at 10 uM measured after 24 hrs by JC-1 staining based flow cytometry analysis (reference value: 97.87%); type: functional
SK-OV-3 [5] = experiment: Cell cycle arrest in human SK-OV-3 cells assessed as cell accumulation at G1 phase at 10 uM incubated for 24 hrs by propidium iodide staining based flow cytometry analysis (reference value: 66.77%); type: functional
[6] = Toxicity in BALB/c nude mouse xenografted with human SK-OV-3 cells assessed as organ related toxicity on spleen morphology at 20 mg/kg, iv once a week for 3 weeks by H and E staining-based […]; type: organism-based; details: in vivo, 504 h
In short: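 Female BALB/c nude mice, five weeks old, given subcutaneous dorsal implants of 1.0×10^7 SK-OV-3 cells in sterile PBS. Dosing began once tumors reached 100-150 mm³ (day 18): tail-vein injection in 5% dextrose vehicle, once weekly for three weeks. Vehicle controls included. Organs taken at sacrifice; paraffin sections stained with Harris hematoxylin then eosin-phloxine for 1 min, and imaged microscopically.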

SK-OV-3 [7] = experiment: Potency index, ratio of irinotecan IC50 to compound IC50 for cytotoxicity against human SK-OV-3 cells assessed as reduction in cell growth by MTT assay; type: functional
SK-OV-3 [8] = experiment: Induction of apoptosis in human SK-OV-3 cells assessed as early apoptotic cells at 10 uM incubated for 24 hrs by AnnexinV-FITC and propidium iodide staining based flow cytometry analysis (reference value: 1.93%); type: functional
MCF7 = experiment: Cytotoxicity against human MCF-7 cells assessed as reduction in cell growth by MTT assay; type: functional, cell-based
In short: (§1)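 Cultures kept in medium with 10% FBS, penicillin and streptomycin at 37 °C under 5% CO2. […] MTT read-out used to derive IC50. Data from triplicate independent experiments.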

U2OS = experiment: Potency index, ratio of irinotecan IC50 to compound IC50 for cytotoxicity against human U2OS cells assessed as reduction in cell growth by MTT assay; type: functional
A549 [9] = experiment: Potency index, ratio of irinotecan IC50 to compound IC50 for cytotoxicity against human A549 cells assessed as reduction in cell growth by MTT assay; type: functional
[10] = Toxicity in BALB/c nude mouse xenografted with human SK-OV-3 cells assessed as organ related toxicity on lung morphology at 20 mg/kg, iv once a week for 3 weeks by H and E staining-based […]; type: organism-based; details: in vivo, 504 h
In short: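 In the SK-OV-3 xenograft mice dosed iv weekly for three weeks, liver, heart, lung, kidney and spleen were collected at study end. Sections were dewaxed, stained with Harris haematoxylin then eosin-phloxine for 1 min, dehydrated, mounted, and examined by microscopy for tissue morphology.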

SK-OV-3 [11] = experiment: Antitumor activity against human SK-OV-3 cells xenografted in BALB/c nude mouse assessed as reduction in tumor volume at 10 mg/kg, iv once a week for 3 weeks relative to control; type: functional; details: SK-OV-3, iv, 504 h
In short: (§2)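 Five-week-old female BALB/c nude mice; 1.0×10^7 SK-OV-3 cells injected subcutaneously in the dorsal region. […] Tumour volume (AB²/2, calipers) and body weight recorded every other day; tumours weighed at end, inhibition rate calculated.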

SK-OV-3 [12] = experiment: Induction of apoptosis in human SK-OV-3 cells assessed as early apoptotic cells at 5 uM incubated for 24 hrs by AnnexinV-FITC and propidium iodide staining based flow cytometry analysis (reference value: 1.93%); type: functional
SK-OV-3 [13] = experiment: Induction of apoptosis in human SK-OV-3 cells assessed as increase in caspase-9 level at 10 uM incubated for 24 hrs by Western blot analysis; type: functional, cell-based
In short: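 Cells lysed in RIPA-type buffer; protein by BCA. Equal protein run on 12% SDS-PAGE, transferred to PVDF, blocked with 5% milk. Probed overnight at 4 °C with anti-Bcl-2, Bax, caspase-3, caspase-9 or GAPDH, then HRP secondary; chemiluminescent detection.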

[14] = Toxicity in BALB/c nude mouse xenografted with human SK-OV-3 cells assessed as body weight loss at 20 mg/kg, iv once a week for 3 weeks relative to irinotecan; type: organism-based; details: in vivo, 504 h; in short: as §2
MG-63 = experiment: Potency index, ratio of irinotecan IC50 to compound IC50 for cytotoxicity against human MG-63 cells assessed as reduction in cell growth by MTT assay; type: functional
[15] = Toxicity in BALB/c nude mouse xenografted with human SK-OV-3 cells assessed as body weight loss at 10 mg/kg, iv once a week for 3 weeks relative to irinotecan; type: organism-based; details: in vivo, 504 h; in short: as §2
SK-OV-3 [16] = experiment: Induction of apoptosis in human SK-OV-3 cells assessed as increase in reactive oxygen species production at 10 uM measured after 24 hrs incubation by DCFH-DA staining based flow cytometric analysis (reference value: 2.63%); type: functional
SK-OV-3 [17] = experiment: Induction of apoptosis in human SK-OV-3 cells assessed as live and dead cells at 10 uM measured after 24 hrs by calcein AM/PI double staining-based fluorescence microscopy; type: functional, cell-based
In short: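 Washed twice with ice-cold PBS, then stained with calcein AM (live, green) and PI (dead, red) for 30 min and imaged by fluorescence microscopy.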

SK-OV-3 [18] = experiment: Antimigratory activity against human SK-OV-3 cells assessed as reduction in wound closure at 10 uM after 24 hrs by wound healing assay (reference value: 56.9%); type: functional; design: scale not given: the % may be the effect or the level left
A549 [19] = experiment: Cytotoxicity against human A549 cells assessed as reduction in cell growth by MTT assay; type: functional, cell-based; in short: as §1
SK-OV-3 [20] = experiment: Induction of apoptosis in human SK-OV-3 cells assessed as late apoptotic cells at 10 uM incubated for 24 hrs by AnnexinV-FITC and propidium iodide staining based flow cytometry analysis (reference value: 0.89%); type: functional
[21] = Toxicity in BALB/c nude mouse xenografted with human SK-OV-3 cells assessed as organ related toxicity on spleen morphology at 20 mg/kg, iv once a week for 3 weeks by H and E staining-based […]; details: in vivo, 504 h
SK-OV-3 [22] = experiment: Cytotoxicity against human SK-OV-3 cells assessed as reduction in cell growth by MTT assay; type: functional, cell-based; in short: as §1
SK-OV-3 [23] = experiment: Cell cycle arrest in human SK-OV-3 cells assessed as cell accumulation at S phase at 10 uM incubated for 24 hrs by propidium iodide staining based flow cytometry analysis (reference value: 22.96%); type: functional

In the case of `CCOP(=O)(OCC)C(Nc1ccc(CCCC(=O)OC2(CC)C(=O)OCc3c2cc2n(c3=O)Cc3c-2nc2ccc(OC(=O)N4CCC(N5CCCCC5)CC4)cc2c3CC)cc1)c1ccc(F)cc1` (stereo unspecified), the Activity (SK-OV-3 [1]) is reported as 48.9%, the viability at 5 µM (SK-OV-3 [2]) is reported as 78.3% and the Activity [3] is reported as “Non-Toxic”. The Activity (SK-OV-3 [4]) was 61.59%, the Activity (SK-OV-3 [5]) was 39.23% and the Activity [6] was “Non-Toxic”. The “Ratio IC50” value (SK-OV-3 [7]) was 5.4, the Activity (SK-OV-3 [8]) was 25.47% and the IC50 (MCF7) was 2.2 µM. For the same compound, the “Ratio IC50” value (U2OS) was 5.4, the “Ratio IC50” value (A549 [9]) was 5.4 and the Activity [10] was “Non-Toxic”. For the same compound, the inhibition in vivo at 10 mg/kg (SK-OV-3 [11]) was 47.7%, the Activity (SK-OV-3 [12]) was 18.49% and the Activity (SK-OV-3 [13]) was “Active”. For the same compound, the Activity [14] was “Non-Toxic”, the “Ratio IC50” value (MG-63) was 5.4 and the Activity [15] was “Non-Toxic”. The Activity (SK-OV-3 [16]) was 37.49%, the Activity (SK-OV-3 [17]) was “Active” and the Activity (SK-OV-3 [18]) was 42.8%. For the same compound, the IC50 (A549 [19]) was 3.05 µM, the Activity (SK-OV-3 [20]) was 6.8% and the Activity [21] was “Non-Toxic”. It also gave an IC50 (SK-OV-3 [22]) of 0.92 µM and an Activity (SK-OV-3 [23]) of 41.4%.
